From ChEMBL document CHEMBL1125678, “Quinazolineacetic acids and related analogues as aldose reductase inhibitors” (J Med Chem, 1991)
One block for each molecule: values may come before it.

Key:
Rattus norvegicus [1] = test: in vivo inhibition of galactitol accumulation in the sciatic nerve of rats fed 20% galactose for 4 day; settings: 96 h
[2] = molecular target: Aldo-keto reductase family 1 member B1 (Bos taurus) (UniProt P16116); test: In vitro inhibition of aldose reductase in partially purified bovine lens preparation at a concentration of 10e -7M.
Outline: (§1)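 Enzyme from bovine lens, partially purified by the cited method with the final chromatographic step omitted. DL-Glyceraldehyde was the substrate. Test compounds were run in duplicate at 1×10⁻⁵, 1×10⁻⁶, 1×10⁻⁷ or 4×10⁻⁸ M. Values are % inhibition of enzymatic activity.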

[3] = molecular target: Aldo-keto reductase family 1 member B1 (Bos taurus) (UniProt P16116); test: In vitro inhibition of aldose reductase in partially purified bovine lens preparation at a concentration of 10e-6 M.
Outline: as §1

Rattus norvegicus [4] = test: In vivo inhibition of galactitol accumulation in the sciatic nerve of rats fed 20% galactose for 4 day at 82 mg/kg/day dose; NS = No Significant inhibition of polyol accumulation; format: functional, organism-based
Outline: (§2)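 Male Sprague-Dawley rats (50–70 g) in groups of six were fed chow with 20% (w/w) galactose. Controls received 20% glucose instead. Test compound was mixed into the diet, and dose was calculated from actual food intake. Rats were killed by decapitation after 4 days. Result is % lowering of tissue galactitol versus galactose-fed controls, as the mean of six animals, compared by Dunnett's multiple comparison.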

Rattus norvegicus [5] = test: In vivo inhibition of galactitol accumulation in the diaphragm of rats fed 20% galactose for 4 day at 82 mg/kg/day dose; NS = No Significant inhibition of polyol accumulation; format: functional, organism-based
Outline: as §2

[6] = molecular target: Aldo-keto reductase family 1 member B1 (Bos taurus) (UniProt P16116); test: In vitro inhibition of Aldose reductase in partially purified bovine lens preparation at a concentration of 10e -7M.
Outline: as §1

[7] = molecular target: Aldo-keto reductase family 1 member B1 (Bos taurus) (UniProt P16116); test: In vitro inhibition of Aldose reductase in partially purified bovine lens preparation at a concentration of 4*10e -8M.
Outline: as §1

Rattus norvegicus [8] = test: In vivo inhibition of galactitol accumulation in the sciatic nerve of rats fed 20% galactose for 4 day at 96 mg/kg/day dose; format: functional
Rattus norvegicus [9] = test: In vivo inhibition of galactitol accumulation in the diaphragm of rats fed 20% galactose for 4 day at 96 mg/kg/day dose; format: functional
Outline: as §2

[10] = molecular target: Aldo-keto reductase family 1 member B1 (Bos taurus) (UniProt P16116); test: In vitro inhibition of aldose reductase in partially purified bovine lens preparation at a concentration of 4*10e -8M.
Outline: as §1

Rattus norvegicus [11] = test: In vivo inhibition of galactitol accumulation in the diaphragm of rats fed 20% galactose for 4 day at 100 mg/kg/day dose; format: functional
Outline: as §2

Rattus norvegicus [12] = test: In vivo inhibition of galactitol accumulation in the sciatic nerve of rats fed 20% galactose for 4 day at 100 mg/kg/day dose; format: functional
Outline: as §2

[13] = molecular target: Aldo-keto reductase family 1 member B1 (Bos taurus) (UniProt P16116); test: in vitro inhibition of Aldose reductase in partially purified bovine lens preparation at a concentration of 10e-6 M.
Rattus norvegicus [14] = test: In vivo inhibition of galactitol accumulation in the sciatic nerve of rats fed 20% galactose for 4 day at 77 mg/kg/day dose; NS = No Significant inhibition of polyol accumulation; format: functional, organism-based
Outline: as §2

Rattus norvegicus [15] = test: In vivo inhibition of galactitol accumulation in the diaphragm of rats fed 20% galactose for 4 day at 77 mg/kg/day dose; NS = No Significant inhibition of polyol accumulation; format: functional, organism-based
Outline: as §2

Rattus norvegicus [16] = test: In vivo inhibition of galactitol accumulation in the sciatic nerve of rats fed 20% galactose for 4 day at 101 mg/kg/day dose; format: functional
Outline: as §2

Rattus norvegicus [17] = test: In vivo inhibition of galactitol accumulation in the diaphragm of rats fed 20% galactose for 4 day at 101 mg/kg/day dose; format: functional
Outline: as §2

Rattus norvegicus [18] = test: In vivo inhibition of galactitol accumulation in the sciatic nerve of rats fed 20% galactose for 4 day at 79 mg/kg/day dose; NS = No Significant inhibition of polyol accumulation; format: functional, organism-based
Outline: as §2

Rattus norvegicus [19] = test: In vivo inhibition of galactitol accumulation in the diaphragm of rats fed 20% galactose for 4 day at 79 mg/kg/day dose; NS = No Significant inhibition of polyol accumulation; format: functional, organism-based
Outline: as §2

Rattus norvegicus [20] = test: In vivo inhibition of galactitol accumulation in the sciatic nerve of rats fed 20% galactose for 4 day at 90 mg/kg/day dose; NS = No Significant inhibition of polyol accumulation; format: functional, organism-based
Outline: as §2

Rattus norvegicus [21] = test: In vivo inhibition of galactitol accumulation in the diaphragm of rats fed 20% galactose for 4 day at 90 mg/kg/day dose; NS = No Significant inhibition of polyol accumulation; format: functional, organism-based
Outline: as §2

[22] = molecular target: Aldo-keto reductase family 1 member B1 (Bos taurus) (UniProt P16116); test: in vitro inhibition of aldose reductase in partially purified bovine lens preparation at a concentration of 10e -5M.
Rattus norvegicus [23] = test: In vivo inhibition of galactitol accumulation in the sciatic nerve of rats fed 20% galactose for 4 day at 105 mg/kg/day dose; NS = No Significant inhibition of polyol accumulation; format: functional, organism-based
Outline: as §2

Rattus norvegicus [24] = test: In vivo inhibition of galactitol accumulation in the diaphragm of rats fed 20% galactose for 4 day at 105 mg/kg/day dose; NS = No Significant inhibition of polyol accumulation; format: functional, organism-based
Outline: as §2

Rattus norvegicus [25] = test: In vivo inhibition of galactitol accumulation in the sciatic nerve of rats fed 20% galactose for 4 day at 100 mg/kg/day dose; NS = No Significant inhibition of polyol accumulation; format: functional, organism-based
Outline: as §2

[26] = molecular target: Aldo-keto reductase family 1 member B1 (Bos taurus) (UniProt P16116); test: In vitro inhibition of aldose reductase in partially purified bovine lens preparation at a concentration of 10e -6M.; format: functional
Outline: as §1

Rattus norvegicus [27] = test: In vivo inhibition of galactitol accumulation in the sciatic nerve of rats fed 20% galactose for 4 day at 58 mg/kg/day dose; NS = No Significant inhibition of polyol accumulation; format: functional, organism-based
Outline: as §2

Rattus norvegicus [28] = test: In vivo inhibition of galactitol accumulation in the diaphragm of rats fed 20% galactose for 4 day at 58 mg/kg/day dose; NS = No Significant inhibition of polyol accumulation; format: functional, organism-based
Outline: as §2

Rattus norvegicus [29] = test: In vivo inhibition of galactitol accumulation in the sciatic nerve of rats fed 20% galactose for 4 day at 95 mg/kg/day dose; NS= No Significant inhibition of polyol accumulation; format: functional, organism-based
Rattus norvegicus [30] = test: In vivo inhibition of galactitol accumulation in the diaphragm of rats fed 20% galactose for 4 day at 109 mg/kg/day dose; format: functional
Outline: as §2

Rattus norvegicus [31] = test: In vivo inhibition of galactitol accumulation in the sciatic nerve of rats fed 20% galactose for 4 day at 94 mg/kg/day dose; NS = No Significant inhibition of polyol accumulation; format: functional, organism-based
Rattus norvegicus [32] = test: In vivo inhibition of galactitol accumulation in the diaphragm of rats fed 20% galactose for 4 day at 94 mg/kg/day dose; NS = No Significant inhibition of polyol accumulation; format: functional, organism-based
Outline: as §2

inhibition [2]: 20%
inhibition [3]: 63%
Compound: Cc1nc2ccc(Br)cc2c(=O)n1CC(=O)O
Lowering (Rattus norvegicus [4]): Not significant
Lowering (Rattus norvegicus [5]): Not significant

inhibition [6]: 42%
inhibition [7]: 28%
Compound: O=C(O)Cn1c2ccccc2c(=O)n1Cc1ccc(Br)cc1F
Lowering (Rattus norvegicus [8]): 25%
Lowering (Rattus norvegicus [9]): 51%

inhibition [13]: 32%
Compound: O=C(O)Cn1cnc2ccc(Br)cc2c1=O
Lowering (Rattus norvegicus [14]): Not significant
Lowering (Rattus norvegicus [15]): Not significant

inhibition [6]: 28%
inhibition [13]: 76%
Compound: Cc1nc2cc3ccccc3cc2c(=O)n1CC(=O)O
Lowering (Rattus norvegicus [18]): Not significant
Lowering (Rattus norvegicus [19]): Not significant

inhibition [22]: 40%
Compound: CC(C)c1nc2ccc(Br)cc2c(=O)n1CC(=O)O
Lowering (Rattus norvegicus [20]): Not significant
Lowering (Rattus norvegicus [21]): Not significant

inhibition [2]: 54%
inhibition [3]: 88%
Compound: Cc1nc2ccc(Br)cc2c(=S)n1CC(=O)O
Lowering (Rattus norvegicus [31]): Not significant
Lowering (Rattus norvegicus [32]): Not significant

Further lines, the molecule ahead of its results:

Compound: COc1ccc2c(C(=S)N(C)CC(=O)O)cccc2c1C(F)(F)F [TOLRESTAT]
ED50 (Rattus norvegicus [1]): 6.4 mg/kg/day

Compound: COc1ccc2c(c1)c(=O)n(CC(=O)O)c(=O)n2Cc1ccc(Cl)c(Cl)c1
inhibition [2]: 85%
inhibition [10]: 49%
Lowering (Rattus norvegicus [11]): 70%
Lowering (Rattus norvegicus [12]): 63%

Compound: O=C(O)Cn1c(=O)n(Cc2ccc(Cl)c(Cl)c2)c(=O)c2cc(Cl)ccc21
inhibition [2]: 88%
inhibition [10]: 64%
Lowering (Rattus norvegicus [16]): 38%
Lowering (Rattus norvegicus [17]): 68%

Compound: O=C(O)Cn1c(=O)c2sccc2n(Cc2ccc(Br)cc2F)c1=O
inhibition [2]: 68%
inhibition [10]: 43%
Lowering (Rattus norvegicus [23]): Not significant
Lowering (Rattus norvegicus [24]): Not significant

Compound: O=C(O)Cn1c(=O)c2c3c(sc2n(Cc2ccc(Cl)c(Cl)c2)c1=O)CCCC3
inhibition [2]: 86%
inhibition [10]: 63%
Lowering (Rattus norvegicus [11]): 19%
Lowering (Rattus norvegicus [25]): Not significant

Compound: Cc1c(-c2ccccc2)n(Cc2ccc(Cl)c(Cl)c2)c(=O)n(CC(=O)O)c1=O
inhibition [26]: 68%
inhibition [2]: 22%
inhibition [10]: 16%
Lowering (Rattus norvegicus [27]): Not significant
Lowering (Rattus norvegicus [28]): Not significant

Compound: O=C(O)CN1C(=O)N(Cc2ccc(Cl)c(Cl)c2)Cc2ccccc21
inhibition [2]: 53%
inhibition [10]: 31%
Lowering (Rattus norvegicus [29]): Not significant
Lowering (Rattus norvegicus [30]): 30%

Compound: O=C(O)Cn1c(=O)c2cc(Br)ccc2n(Cc2ccc(Br)cc2)c1=O
inhibition [2]: 59%
inhibition [10]: 39%
Lowering (Rattus norvegicus [11]): 36%
Lowering (Rattus norvegicus [12]): 24%
